Some results are limits rather than exact numbers.

For the first assay, the target named is Glutamate NMDA receptor. The assay can be described thus: Inhibition of strychnine-insensitive [3H]MK-801 binding to the N-methyl-D-aspartate glutamate receptor of synaptic plasma membranes(SPM) prepared from rat forebrain. It counts as cell-free. In short, it runs like this: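 Membranes treated with 0.04% v/v Triton X-100 and washed extensively in 50 mM Tris acetate pH 7.4. SPM (0.2–0.4 mg) incubated with 5 nM [3H]MK-801, 10 nM L-glutamate and test compound in the same buffer for 30 min at 25 °C. Samples filtered on 0.05% polyethylenimine-treated GF/B filters and washed four times with cold buffer. Filters scintillation counted; nonspecific binding set with 60 μM MK-801.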
The IC50 is the concentration needed to halve the response being measured. High values mean weaker potency, low ones greater potency. For `O=C(O)Cc1c(C(=O)O)[nH]c2cc(Cl)ccc12`, the IC50 is 6.8 µM.

For a further assay, the target named is Glutamate NMDA receptor. The assay can be described thus: Inhibition of strychnine-insensitive [3H]glycine binding to the N-methyl-D-aspartate glutamate receptor of synaptic plasma membranes(SPM) prepared from rat forebrain. It counts as cell-free. In short, it runs like this:
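Rat forebrain synaptic plasma membranes (male Sprague-Dawley, 30–45 days old), Triton X-100-washed; 0.2–0.4 mg incubated with 10 nM [3H]glycine and a range of compound concentrations in triplicate, in 50 mM Tris/acetate pH 7.4, for 10 min at 2 °C. Bound ligand separated by centrifugation (12000g, 15 min, 4 °C) or GF/B filtration, then scintillation counted. Nonspecific binding set with 100 μM glycine. Ki derived by logit-log analysis.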
As a reminder, the Ki is the equilibrium dissociation constant of an inhibitor or competing ligand from its target. Higher therefore signals weaker binding. For `CN(C)C(=O)Cc1c(C(=O)O)[nH]c2cc(Cl)ccc12`, the Ki is more than 30 µM.
Same read-out and setting: the same measure for `CCOC(=O)Cc1c(C=O)[nH]c2cc(Cl)ccc12`: more than 30 µM; for `O=C(O)Cc1c(C(=O)O)[nH]c2ccc(Cl)cc12`: 10.9 µM; for `NC(=O)Cc1c(C(=O)O)[nH]c2cc(Cl)ccc12`: 1.18 µM.
On the same count and under the same terms, then `O=C(O)c1[nH]c2ccccc2c1CO`, with more than 100 µM; and `O=C(O)c1cc2c(C(=O)O)cccc2[nH]1`, with more than 100 µM; and `O=C(O)Cc1c(C(=O)O)[nH]c2cc(Cl)ccc12`, with 1.61 µM.
Still for that read-out and setting: the same measure for `O=C(O)CC1c2ccccc2OC1C(=O)O` (stereo not given): more than 30 µM; for `CN(C)CCNC(=O)Cc1c(C(=O)NCCN(C)C)[nH]c2cc(Cl)ccc12`: more than 30 µM.
Regarding `O=C(O)Cc1c(C(=O)O)[nH]c2ccc(Br)cc12`, the Ki amounted to 29.2 µM.
Same read-out and setting: then `O=C(O)Cc1c(C(=O)O)[nH]c2ccc(F)cc12`, with 14.1 µM.
As to `O=C(O)CCCCc1c(C(=O)O)[nH]c2ccccc12`, the Ki is more than 100 µM.
On the same count and under the same terms, then `O=C(O)Cc1cc2ccccc2nc1C(=O)O`, with more than 100 µM; and `CCOC(=O)Cc1c(CO)[nH]c2cc(Cl)ccc12`, with more than 30 µM; and `COc1ccc2[nH]c(C(=O)O)cc2c1`, with more than 100 µM.
The same measure, in the same setting: the same measure for `O=C(O)c1cc2c(OCc3ccccc3)cccc2[nH]1`: more than 30 µM.
The same measure, in the same setting: then `CCOCCc1c(C(=O)O)[nH]c2cc(Cl)ccc12`, with 8.25 µM; and `CCCNC(=O)Cc1c(C(=O)O)[nH]c2cc(Cl)ccc12`, with 0.47 µM; and `O=C(O)c1cc2cc(F)ccc2[nH]1` [5-FLUOROINDOLE-2-CARBOXYLIC ACID], with 91 µM.
In turn, `O=C(O)c1cc2cc(Cl)ccc2[nH]1` [5-CHLOROINDOLE-2-CARBOXYLIC ACID] yielded a Ki of more than 100 µM.
On the same count and under the same terms, then `CCC(C(=O)O)c1c(C(=O)O)[nH]c2ccccc12` (stereo not given), with more than 100 µM; and `O=C(O)Cc1c(CO)[nH]c2cc(Cl)ccc12`, with more than 30 µM.
On the same count and under the same terms, the same measure for `O=C(O)Cc1c(C(=O)O)[nH]c2c(Cl)cccc12`: more than 30 µM.
On the same count and under the same terms, then `O=C(O)C1Cc2ccccc2N1` (stereo not given), with more than 30 µM; and `O=C(O)Cc1c(C(=O)O)oc2ccccc12`, with more than 100 µM.
As to `O=C(Cc1c(C(=O)O)[nH]c2cc(Cl)ccc12)NCCO`, affinity was put at a Ki of 10.3 µM.
For `O=C(O)c1cc2cc(Br)ccc2[nH]1`, the Ki was more than 100 µM.
Same read-out and setting: then `Cc1ccc2[nH]c(C(=O)O)cc2c1`, with more than 100 µM; and `CCOC(=O)Cc1c(C(=O)OCCCN(C)C)[nH]c2cc(Cl)ccc12`, with more than 100 µM; and `CC(C)OC(=O)Cc1c(C(=O)O)[nH]c2cc(Cl)ccc12`, with 3.85 µM.
As for `CCOC(=O)Cc1c(C(=O)O)[nH]c2cc(Cl)ccc12`, the Ki turned out to be 0.68 µM.
On the same count and under the same terms, the same measure for `O=C(O)c1cc2c(O)cccc2[nH]1`: more than 30 µM; for `O=C(O)CCc1c(C(=O)O)[nH]c2ccccc12`: more than 100 µM.
The compound `CN(C)CCCNC(=O)Cc1c(C(=O)O)[nH]c2cc(Cl)ccc12` yielded a Ki of more than 30 µM.
The compound `O=C(O)CCCc1c(C(=O)O)[nH]c2ccccc12` showed an inhibition constant Ki of more than 100 µM.
Still for that read-out and setting: the same measure for `O=C(O)c1cc2ccccc2[nH]1` [INDOLE-2-CARBOXYLIC ACID]: more than 100 µM; for `CCCOC(=O)Cc1c(C(=O)O)[nH]c2cc(Cl)ccc12`: 6.8 µM; for `O=C1Cc2c([nH]c3cc(Cl)ccc23)C(=O)O1`: 75.1 µM.
Still for that read-out and setting: then `O=C(O)c1[nH]c2cc(Cl)ccc2c1O`, with more than 100 µM; and `Cn1c(C(=O)O)c(CC(=O)O)c2ccccc21`, with more than 100 µM; and `CC(=O)Cc1c(C(=O)O)[nH]c2ccccc12`, with 29.6 µM.
The compound `O=C(Cc1c(C(=O)O)[nH]c2cc(Cl)ccc12)NCCc1ccccc1` had a Ki of 0.63 µM.
The compound `O=C(O)c1[nH]c2ccccc2c1CCO` gave a Ki of more than 30 µM.
Still for that read-out and setting: the same measure for `Cc1cc2c(CC(=O)O)c(C(=O)O)[nH]c2cc1Cl`: more than 30 µM.

The values are drawn from ChEMBL document CHEMBL1125656, “Novel indole-2-carboxylates as ligands for the strychnine-insensitive N-methyl-D-aspartate-linked glycine receptor” (J Med Chem, 1991).
